An excerpt weighted towards active compounds, which were near 4.5% of everything screened.
CHO parental Ca – ATP-evoked calcium signal inhibitors, parental CHO, primary screen, counter-screen for OX1R antagonist project, cell-based, fluorescence, Fluo-8 calcium dye; parental CHO-K1, ATP-induced calcium, Fluo-8 fluorescence; inhibition, % at 5.6 µM; actives 0.63% (n = 330,000); AID 463079, 2010;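 active = inhibition above that plate's mean sample inhibition plus 3 SD, cut at about 26% in these data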;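 note: 0% = ATP-challenged DMSO wells and 100% = DMSO wells without ATP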
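Test system: untransfected parental CHO cell line; also added: ATP stimulus; dosing: 5.6 µM, single dose; signal: calcium-sensitive Fluo-8 fluorescence; measure: percent inhibition of ATP-evoked calcium rise, normalized to controls; benchmarks: low control ATP plus DMSO, high control DMSO only; replication: one well per compound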
GPR7 antag – GPR7 receptor antagonists, primary screen, cell-based, fluorescence, single concentration; Neuropeptides B/W receptor type 1 (Homo sapiens), P48145; GPR7-expressing cells, fluorescence antagonist assay; inhibition, % at 4.4 µM; actives 1.1% (n = 290,000); in the data active = inhibition above about 16%, passing the limit was not always enough;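 note: cells stimulated with the agonist NPW; 0% = agonist with vehicle and 100% = vehicle without agonist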
Target sequence (P48145 whole entry, looked up): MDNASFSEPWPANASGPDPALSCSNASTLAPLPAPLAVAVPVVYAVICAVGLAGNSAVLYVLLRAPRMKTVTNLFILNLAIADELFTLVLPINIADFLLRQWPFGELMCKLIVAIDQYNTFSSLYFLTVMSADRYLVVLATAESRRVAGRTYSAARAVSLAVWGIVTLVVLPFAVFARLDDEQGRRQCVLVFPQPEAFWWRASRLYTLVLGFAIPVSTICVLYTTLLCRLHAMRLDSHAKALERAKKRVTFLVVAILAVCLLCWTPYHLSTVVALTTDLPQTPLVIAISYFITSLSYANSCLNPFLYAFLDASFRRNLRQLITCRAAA
TAAR1 antag – human TAAR1 antagonists, primary screen, Fluo-8 calcium fluorescence, CHO RD-HGA16 cells | AID 624466, 2012 | actives 1.5% (n = 360,000) | inhibition, % at 3 µM | antagonist;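 active = inhibition above a per-plate cutoff, the mean inhibition of test compounds on that plate plus 3 SD, cut at about 49% in these data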;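 note: 0% = DMSO plus EC80 beta-PEA response and 100% = DMSO alone without agonist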
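Test system: hTAAR1-expressing CHO RD-HGA16 cells, Gα16-coupled; Probe or stimulus: EC80 β-phenethylamine stimulus; Compound dosing: single nominal final test compound concentration of 3 µM; Timing: 140 s kinetic read after compound, 140 s after agonist; Signal: Fluo-8 calcium-sensitive fluorescence; Measure: % inhibition of agonist calcium response; Controls: DMSO and EC80 PEA controls.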
OX1R antag-1 – antagonists of human orexin 1 receptor (OX1R); Orexin/Hypocretin receptor type 1 (Homo sapiens), O43613; OX1R-expressing cells, FRET antagonist read-out; inhibition, % at 6.6 µM; actives 1.8% (n = 330,000); in the data active = inhibition mostly above about 38%, no sharp cut-off; inactive = mostly below about 40%;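 note: 0% = agonist challenge alone and 100% = reference antagonist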
Target sequence (O43613 whole entry, looked up): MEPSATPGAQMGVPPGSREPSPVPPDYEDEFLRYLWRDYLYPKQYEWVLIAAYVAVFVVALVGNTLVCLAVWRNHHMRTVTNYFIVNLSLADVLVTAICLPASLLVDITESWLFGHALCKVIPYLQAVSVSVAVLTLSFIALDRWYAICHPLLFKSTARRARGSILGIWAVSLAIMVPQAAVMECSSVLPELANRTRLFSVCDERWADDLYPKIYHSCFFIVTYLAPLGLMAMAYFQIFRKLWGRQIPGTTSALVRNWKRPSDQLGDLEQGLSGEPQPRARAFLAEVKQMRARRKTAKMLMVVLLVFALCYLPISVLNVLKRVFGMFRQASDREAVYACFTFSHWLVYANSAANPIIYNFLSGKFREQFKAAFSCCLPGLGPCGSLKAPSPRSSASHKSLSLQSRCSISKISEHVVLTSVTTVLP
OX1R antag-2 – OX1R (HCRTR1) antagonists, primary screen, fluorescence, CHO/OX1R cells, Fluo-8 calcium, orexin A | Orexin/Hypocretin receptor type 1 (Homo sapiens), O43613 | Fluo-8 calcium fluorescence | inhibition, % at 5 µM | actives 0.43% (n = 330,000);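 active = inhibition above its plate's threshold, mean inhibition of all tested compounds on the plate plus 3 SD, cut at about 37% in these data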;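 note: 0% = orexin A challenge wells and 100% = SB-334867-A antagonist wells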
TAAR1 ag – human TAAR1 agonists, primary screen, Fluo-8 calcium fluorescence, CHO RD-HGA16 cells. Trace amine-associated receptor 1 (Homo sapiens), Q96RJ0. actives 0.99% (n = 360,000). activation, % at 3 µM. vehicle wells 0%, saturating PEA agonist 100%. AID 624467, 2012;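 active = activation above the mean activation of all test compounds in the run plus 3 SD, cut at about 38% in these data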
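Assay system: CHO-derived RD-HGA16 cells with stable Gα16 and human TAAR1; timing: 17-24 h seeding, 75 min 37 °C dye, 30 min RT; read-out: % activation from peak over basal fluorescence ratio, DMSO-to-PEA scaled; measured by: kinetic Fluo-8 calcium fluorescence; benchmarks: low control DMSO, high control PEA (EC100); doses: 3 µM single concentration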
* hit, by the source's call; x = no result shown.

SMILES	CHO parental Ca	GPR7 antag	TAAR1 antag	OX1R antag-1	OX1R antag-2	TAAR1 ag
C=CCn1c(O)c(N=NC(=O)CNC(=O)c2ccncc2)c2ccccc21	-12.1	4.5	-1.2	67.3*	-11.9	6.6
O=c1oc2ccc(C#CC3(O)CCCCC3)cc2cc1-n1cc(C2(O)CCCCC2)nn1	-6.7	x	52.6*	5.8	2.9	26.7
Cc1ccc(S(=O)(=O)NC(=O)Nc2ccc(N(C)C)cc2)cc1	-6.1	-4.0	-19.2	51.4*	-16.0	-0.4
CC(C)C[C@@H](CN(C)N=O)N(C[C@H](Cc1ccccc1)N(CCc1ccccc1)N=O)N=O	-9.2	6.6	42.7	17.1	3.6	28.2
CN(c1cccc(Cl)c1)S(=O)(=O)c1cccc(C(=O)Nc2nc3ccccc3[nH]2)c1	-7.0	6.5	61.0*	51.6	5.0	12.1
CCOC(=O)[C@]12CCC=C1N(Cc1ccc(Cl)cc1Cl)C(=O)[C@H](CC(=O)N1CCC(c3ccccc3)CC1)C2	x	x	-28.9	x	x	-0.1
O=C(CSc1ccccc1F)Nc1ccc2c(c1)OCO2	-10.2	x	9.9	11.2	2.5	-1.2
CC(C)C[C@@H]1COc2cccc(N3CCCC3)c2S(=O)(=O)N1	x	x	7.8	x	x	-0.9
CC1(C)CC(=O)C=C(c2ccccc2-c2ccc3c(c2)OCO3)C1=O	x	x	-2.1	x	x	-0.6
Cc1cc(NC(=O)CSc2nc(C(C)(C)C)nc3ccccc23)no1	-20.4	-4.6	14.3	23.6	-24.2	-0.5
COC(=O)c1ccc(-c2n[nH]c(=O)c3ccccc23)cc1	0.8	-10.4	5.0	43.2*	-11.1	4.4
CCNC(=O)N(C)[C@H]1C[C@@H](c2ccccc2)N(C(C)=O)C[C@H]1CO	x	x	-6.2	x	x	1.7
Cc1nnc(NC(=O)Nc2cccc(Cl)c2)s1	4.2	-3.0	36.0	35.1	-11.1	43.4*
CCOC(=O)N1CCN(C(=O)c2cc(COc3ccc4ncccc4c3)on2)CC1	28.5*	-1.9	-10.6	12.3	22.1	9.4
CN(c1cccc(NC(=O)c2ccc(N(C)S(=O)(=O)c3ccccc3)cc2)c1)S(C)(=O)=O	62.1*	6.4	63.4*	21.2	67.4*	23.9
COc1ccc(N(C)S(=O)(=O)c2cccc(C(=O)Nc3nc4ccccc4[nH]3)c2)cc1	-0.7	13.9	54.7*	20.2	-16.1	8.6
CCn1c(SCC(=O)Nc2oc(C)c3c(C)n[nH]c(=O)c23)nnc1-c1ccco1	x	x	-16.0	x	x	2.9
O=C(COC(=O)c1cccc(NC(=O)c2ccco2)c1)c1ccc(Br)cc1	21.6	-1.2	61.7*	33.4	11.9	13.1
CCOC(=O)C(Cc1ccccc1)NC(=O)CCCC(=O)c1ccccc1 (stereo not drawn)	47.3*	20.8	-7.8	16.1	11.2	0.7
O=C(OCC(=O)c1c[nH]c2ccccc12)c1ccco1	-6.7	-8.3	-23.1	19.8	-11.1	27.6
CCOC(=O)C1(Cc2cccc(OC)c2)CCCN(C(=O)c2cc(C)oc2C)C1 (stereo not drawn)	-15.5	3.5	-13.6	10.4	-13.0	-0.5
COc1ccc(COC(=O)CCNC(=O)c2ccc(Cl)cc2)cc1	-8.8	x	1.3	52.8*	-10.8	-2.1
COc1ccc2cc3cc(C(=O)NCCN4CCc5ccccc5C4)oc3nc2c1	-10.5	-3.0	x	42.2*	-18.2	x
COc1c(-c2ccc([N+](=O)[O-])cc2[N+](=O)[O-])c(=O)n(C)c(=O)n1C	-3.9	-13.0	0.3	50.9*	-13.8	-1.3
CCOC(=O)c1ccc([N+](=O)[O-])c(CS(=O)(=O)c2ccc(Cl)cc2)c1	-4.5	21.6	25.2	15.6	-17.4	1.6
SMILES	CHO parental Ca	GPR7 antag	TAAR1 antag	OX1R antag-1	OX1R antag-2	TAAR1 ag
c1ccc(CN2CCC(Nc3nc(-c4cccs4)nc4ccccc34)CC2)cc1	-15.9	20.5*	-21.7	6.6	-2.6	10.4
COc1cc(CNCCc2c[nH]c3ccccc23)cc(Cl)c1OCC(N)=O	-13.8	10.7	-13.6	24.1	-19.6	5.4
COC(=O)[C@]12C[C@H](CC(=O)N3CCN(C(=O)C4CC4)CC3)C(=O)N(Cc3ccccc3)C1=C[C@H](C1CCCC1)O[C@@H]2C	x	x	-0.4	x	x	1.9
CCCCCn1c(SCC2CCCO2)nc2cc(C(=O)N3CCC(C(N)=O)CC3)ccc2c1=O (stereo not drawn)	-18.5	-5.1	25.4	9.1	-17.0	19.1
CC(O)(c1ccc(F)c(F)c1)c1nc(-c2cccc3cccnc23)cs1 (stereo not drawn)	x	x	3.0	x	x	0.6
COc1ccc(CN(C)C(=O)c2cccc(Oc3ccccc3)c2)c(OC)c1OC	-22.8	2.1	53.8*	12.9	-16.3	11.1
CC1CC1C(=O)OCC(=O)NNC(=O)c1ccc([N+](=O)[O-])cc1 (stereo not drawn)	-11.6	x	5.2	34.3*	9.0	5.2
COc1ccc(CNC(=O)c2cc(=O)c3cc(C)cc(C)c3o2)cc1	-1.3	-11.2	8.0	-4.7	-6.2	-0.2
Cc1cccc(OCc2nnc(SCC(=O)N(C(C)C)C(C)C)n2Cc2ccco2)c1C	-36.2	-4.3	-12.1	35.8*	8.0	15.3
CCCCN1CC(COCc2ccccc2)Oc2cccc(OCCN3C(=O)[C@@H]4[C@H](C3=O)C3C=C[C@H]4C3)c2S1(=O)=O (stereo partly drawn)	x	x	69.8*	x	x	17.9
Cn1c(-c2c(N)n(CCCc3ccccc3)c3nc4ccccc4nc23)nc2ccccc21	x	-2.8	x	x	x	x
OC(CNC1CCCCC1)CON=C1CCSc2c(Cl)cccc21 (stereo not drawn)	x	x	18.3	x	x	39.5*
Nc1nnnn1/N=C\c1ccc(Cl)c([N+](=O)[O-])c1	8.8	-5.2	-0.7	65.0*	7.0	-0.2
COc1ccc2cc3cc(C(=O)N4CCCCCC4)oc3nc2c1	-9.8	5.3	x	57.2*	2.1	x
CCCN(CCC)S(=O)(=O)c1ccc(Cl)c([N+](=O)[O-])c1	-15.1	42.5*	6.5	35.9	-25.9	4.6
CC(=O)OC[C@H]1O[C@H](C#Cc2ccc(C(C)(C)C)cc2)C=C[C@H]1OC(=O)Nc1ccccc1	x	x	1.9	x	x	-0.5
CSc1ccc(CN2CCC2(C)C(=O)Nc2cccc(NS(C)(=O)=O)c2)cc1 (stereo not drawn)	x	x	5.4	x	x	3.9
CN(C(=O)Nc1ccccc1)C1CCS(=O)(=O)C1 (stereo not drawn)	-1.8	-2.0	-9.1	4.8	-4.5	11.6
O=C(Nc1ccc2c(c1)OCO2)c1cc2n(n1)C(C(F)(F)F)CC(c1ccccc1)N2 (stereo not drawn)	19.6	-14.4	35.8	11.9	-6.9	31.8
Cc1ccc(-n2nnnc2-c2cnc(-c3cccnc3)nc2C(F)(F)F)cc1	-10.8	-0.9	26.9	39.7	-20.3	13.0
